Data taken from ChEMBL document CHEMBL4340580, “Antibacterial and Inhibitory Activities against Nitric Oxide Production of Coumaronochromones and Prenylated Isoflavones from Millettia extensa” (J Nat Prod, 2019).
In brackets after ≈: the same amount, converted by molar mass. Activity calls are given as the source filed them. No cut-off for these calls is given here.

Experiments:
[1] = system: Escherichia coli; test: Antibacterial activity against Escherichia coli by CLSI protocol based method; assay type: functional
In short: (§1)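 Strains came from the Microbiological Resources Center, Bangkok, Thailand. Antibacterial testing followed Clinical and Laboratory Standards Institute recommendations.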

[2] = system: Micrococcus luteus; test: Antibacterial activity against Micrococcus luteus by CLSI protocol based method; assay type: functional; in short: as §1
[3] = system: Escherichia coli; test: Antibacterial activity against Escherichia coli at >128 ug/ml by CLSI protocol based method; assay type: functional, organism-based; in short: as §1
[4] = system: Shigella flexneri; test: Antibacterial activity against Shigella flexneri by CLSI protocol based method; assay type: functional; in short: as §1
[5] = system: Shigella flexneri; test: Antibacterial activity against Shigella flexneri at >128 ug/ml by CLSI protocol based method; assay type: functional, organism-based; in short: as §1
[6] = system: Bacillus cereus; test: Antibacterial activity against Bacillus cereus by CLSI protocol based method; assay type: functional; in short: as §1
[7] = system: Pseudomonas aeruginosa; test: Antibacterial activity against Pseudomonas aeruginosa at >128 ug/ml by CLSI protocol based method; assay type: functional, organism-based; in short: as §1
[8] = system: Pseudomonas aeruginosa; test: Antibacterial activity against Pseudomonas aeruginosa by CLSI protocol based method; assay type: functional; in short: as §1
[9] = Toxicity in mouse RAW264.7 cells assessed as cell viability at 10 uM by MTT assay; assay type: cell-based; conditions: read-out: Activity
[10] = system: Streptococcus mutans; test: Antibacterial activity against Streptococcus mutans by CLSI protocol based method; assay type: functional; in short: as §1
[11] = system: Staphylococcus aureus; test: Antibacterial activity against Staphylococcus aureus by CLSI protocol based method; assay type: functional; in short: as §1
[12] = system: RAW264.7; test: Inhibition of LPS-induced nitric oxide production in mouse RAW264.7 cells incubated for 24 hrs by Griess reagent based assay; assay type: functional, cell-based
In short: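 RAW 264.7 cells were seeded at 5.0 × 10^5 cells/mL and held 24 h at 37 °C, 5% CO2. Medium was discarded and cells were stimulated with 1 μg/mL LPS with or without compound for 24 h at 37 °C. Supernatant was mixed 1:1 with Griess reagent for 10 min at room temperature. Absorbance was read at 570 nm against a sodium nitrite calibration curve, giving IC50.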

[13] = system: Staphylococcus epidermidis; test: Antibacterial activity against Staphylococcus epidermidis by CLSI protocol based method; assay type: functional; in short: as §1
[14] = system: Micrococcus luteus; test: Antibacterial activity against Micrococcus luteus at >128 ug/ml by CLSI protocol based method; assay type: functional, organism-based; in short: as §1
[15] = system: Streptococcus mutans; test: Antibacterial activity against Streptococcus mutans at >128 ug/ml by CLSI protocol based method; assay type: functional, organism-based; in short: as §1
[16] = system: Bacillus cereus; test: Antibacterial activity against Bacillus cereus at >128 ug/ml by CLSI protocol based method; assay type: functional, organism-based; in short: as §1

Compound | MIC [1] | MIC [2] | Activity [3] | MIC [4] | Activity [5] | MIC [6] | Activity [7] | MIC [8] | viability at 10 µM [9] [%] | MIC [10] | MIC [11] [µg/mL] | IC50 ([12]; raw264.7) | MIC [13] [µg/mL] | IC50 ([12]; Mus musculus, RAW264.7, 24 h, read-out: IC50) [µM] | Activity [14] | Activity [15] | Activity [16]
GENTAMICIN | 0.25 µg/mL | – | – | – | – | – | – | – | – | – | – | – | – | – | – | – | –
CC(C)=CCOc1ccc2c(c1)O[C@@H]1Oc3cc4c(c(O)c3C(=O)[C@]21O)C=CC(C)(C)O4 | inactive | 64 µg/mL (≈ 147 µM) | inactive | inactive | inactive | 32 µg/mL (≈ 73.3 µM) | inactive | inactive | 65.3 | 128 µg/mL (≈ 293 µM) | 32 (≈ 73.3 µM) | Not Active | 128 (≈ 293 µM) | – | – | – | –
CC(C)=CCc1c2c(c(O)c3c(=O)c(-c4ccc(O)cc4)coc13)C=CC(C)(C)O2 [WARANGALONE] | – | – | – | – | – | – | – | – | 86.5 | – | – | – | – | 8.5 | – | – | –
C=CC(C)(C)c1cc(-c2coc3cc4c(c(O)c3c2=O)C=CC(C)(C)O4)ccc1O | inactive | 64 µg/mL (≈ 158 µM) | inactive | 128 µg/mL (≈ 316 µM) | – | 64 µg/mL (≈ 158 µM) | inactive | inactive | 61.1 | 128 µg/mL (≈ 316 µM) | 64 (≈ 158 µM) | Not Active | 128 (≈ 316 µM) | – | – | – | –
CC(C)=CCc1c2c(c(O)c3c(=O)c(-c4ccc(O)cc4O)coc13)C=CC(C)(C)O2 | – | – | – | – | – | – | – | – | 75.5 | – | – | Not Active | – | – | – | – | –
COc1cc(-c2coc3cc4c(c(O)c3c2=O)C=CC(C)(C)O4)c(OC)cc1OCC=C(C)C | inactive | inactive | inactive | 128 µg/mL (≈ 276 µM) | – | inactive | inactive | inactive | 60.1 | inactive | 128 (≈ 276 µM) | Not Active | 128 (≈ 276 µM) | – | inactive | inactive | inactive
COc1c2c(cc3occ(-c4ccc(OCC=C(C)C)cc4O)c(=O)c13)OC(C)(C)C=C2 | inactive | inactive | inactive | inactive | inactive | inactive | inactive | inactive | – | inactive | 128 (≈ 295 µM) | – | 128 (≈ 295 µM) | – | inactive | inactive | inactive
CC(C)=CCC1=C(O)c2c(occ(-c3ccc(O)cc3O)c2=O)C(CC=C(C)C)(CC=C(C)C)C1=O | – | – | – | – | – | – | – | – | 75.5 | – | – | Not Active | – | – | – | – | –
CC(C)=CCOc1ccc(-c2coc3cc(OCC=C(C)C)cc(O)c3c2=O)cc1 | inactive | inactive | inactive | 128 µg/mL (≈ 315 µM) | – | inactive | inactive | inactive | 72.2 | inactive | 128 (≈ 315 µM) | Not Active | 128 (≈ 315 µM) | – | inactive | inactive | inactive
CC(C)=CCC1=C(O)c2c(occ(-c3ccc(O)c(O)c3)c2=O)C(CC=C(C)C)(CC=C(C)C)C1=O | 128 µg/mL (≈ 261 µM) | 2 µg/mL (≈ 4.08 µM) | – | 128 µg/mL (≈ 261 µM) | – | 32 µg/mL (≈ 65.2 µM) | – | 128 µg/mL (≈ 261 µM) | – | 16 µg/mL (≈ 32.6 µM) | 4 (≈ 8.15 µM) | – | 4 (≈ 8.15 µM) | – | – | – | –
